Experimental data taken from ChEMBL document CHEMBL1944580, “Synthesis of novel sulfonamide-1,2,4-triazoles, 1,3,4-thiadiazoles and 1,3,4-oxadiazoles, as potential antibacterial and antifungal agents. Biological evaluation and conformational analysis studies” (2012).
Values after ≈ are worked out from the molar mass of the structure shown.

Tests used:
Staphylococcus aureus [1] = test: Antibacterial activity against Staphylococcus aureus ATCC 6538 after 24 hrs by micro dilution method; type: functional; settings: ATCC 6538, 24 h
Outline: (§1)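 Microdilution MIC in 96-well plates. Bacterial suspensions adjusted in sterile saline to 1.0 × 10^5 CFU/ml, giving 1.0 × 10^4 cfu per well in LB broth. Compounds tested at up to 1 mg/ml. Plates incubated 24 h. MIC taken as the lowest concentration with no visible growth under a binocular microscope. OD at 655 nm was also read against a blank and the positive control. Streptomycin and ampicillin were the positive controls.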

Bacillus cereus [2] = test: Antibacterial activity against Bacillus cereus clinical isolate after 24 hrs by micro dilution method; type: functional; outline: as §1
Micrococcus flavus [3] = test: Antibacterial activity against Micrococcus flavus ATCC 10240 after 24 hrs by micro dilution method; type: functional; settings: ATCC 10240, 24 h; outline: as §1
Listeria monocytogenes [4] = test: Antibacterial activity against Listeria monocytogenes NCTC 7973 after 24 hrs by micro dilution method; type: functional; settings: NCTC 7973, 24 h; outline: as §1
Pseudomonas aeruginosa [5] = test: Antibacterial activity against Pseudomonas aeruginosa ATCC 27853 after 24 hrs by micro dilution method; type: functional; settings: ATCC 27853, 24 h; outline: as §1
Enterobacter cloacae [6] = test: Antibacterial activity against Enterobacter cloacae human isolate after 24 hrs by micro dilution method; type: functional; outline: as §1
Salmonella typhimurium [7] = test: Antibacterial activity against Salmonella Typhimurium ATCC 13311 after 24 hrs by micro dilution method; type: functional, Salmonella enterica subsp. enterica serovar Typhimurium; settings: Salmonella enterica, ATCC 13311, 24 h; outline: as §1
Escherichia coli [8] = test: Antibacterial activity against Escherichia coli ATCC 35210 after 24 hrs by micro dilution method; type: functional; settings: ATCC 35210, 24 h; outline: as §1
Staphylococcus aureus [9] = test: Antibacterial activity against Staphylococcus aureus ATCC 6538 treated for 24 hrs followed by sub-cultivated for 72 hrs by micro dilution method; type: functional
Outline: (§2)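 2 µl from each well was serially subcultured into 100 µl fresh broth per well and incubated a further 72 h. MBC is the lowest concentration with no visible growth, taken as 99.5% killing of the original inoculum. Streptomycin and ampicillin were the positive controls.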

Bacillus cereus [10] = test: Antibacterial activity against Bacillus cereus clinical isolate treated for 24 hrs followed by sub-cultivated for 72 hrs by micro dilution method; type: functional; outline: as §2
Micrococcus flavus [11] = test: Antibacterial activity against Micrococcus flavus ATCC 10240 treated for 24 hrs followed by sub-cultivated for 72 hrs by micro dilution method; type: functional; outline: as §2
Listeria monocytogenes [12] = test: Antibacterial activity against Listeria monocytogenes NCTC 7973 treated for 24 hrs followed by sub-cultivated for 72 hrs by micro dilution method; type: functional; outline: as §2
Pseudomonas aeruginosa [13] = test: Antibacterial activity against Pseudomonas aeruginosa ATCC 27853 treated for 24 hrs followed by sub-cultivated for 72 hrs by micro dilution method; type: functional; outline: as §2
Enterobacter cloacae [14] = test: Antibacterial activity against Enterobacter cloacae human isolate treated for 24 hrs followed by sub-cultivated for 72 hrs by micro dilution method; type: functional; outline: as §2
Salmonella typhimurium [15] = test: Antibacterial activity against Salmonella Typhimurium ATCC 13311 treated for 24 hrs followed by sub-cultivated for 72 hrs by micro dilution method; type: functional, Salmonella enterica subsp. enterica serovar Typhimurium; settings: Salmonella enterica; outline: as §2
Escherichia coli [16] = test: Antibacterial activity against Escherichia coli ATCC 35210 treated for 24 hrs followed by sub-cultivated for 72 hrs by micro dilution method; type: functional; outline: as §2
Talaromyces funiculosus [17] = test: Antifungal activity against Penicillium funiculosum ATCC 36839 after 72 hrs by serial dilution method; type: functional; settings: ATCC 36839, 72 h
Outline: (§3)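 Modified microdilution MIC. Spores were washed from malt agar cultures with sterile 0.85% saline containing 0.1% Tween 80 and adjusted to about 1.0 × 10^5 per 100 µl well in malt broth. Compounds were dissolved in DMSO (1 mg/ml). Plates incubated 72 h at 28 °C. MIC is the lowest concentration with no visible growth under a binocular microscope. Bifonazole and ketoconazole were the references.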

Penicillium ochrochloron [18] = test: Antifungal activity against Penicillium ochrochloron ATCC 9112 after 72 hrs by serial dilution method; type: functional; settings: ATCC 9112, 72 h; outline: as §3
Trichoderma viride [19] = test: Antifungal activity against Trichoderma viride IAM 5061 after 72 hrs by serial dilution method; type: functional; settings: IAM 5061, 72 h; outline: as §3
Aspergillus fumigatus [20] = test: Antifungal activity against Aspergillus fumigatus human isolate after 72 hrs by serial dilution method; type: functional; outline: as §3
Aspergillus niger [21] = test: Antifungal activity against Aspergillus niger ATCC 6275 after 72 hrs by serial dilution method; type: functional; settings: ATCC 6275, 72 h; outline: as §3
Aspergillus flavus [22] = test: Antifungal activity against Aspergillus flavus ATCC 9643 after 72 hrs by serial dilution method; type: functional; settings: ATCC 9643, 72 h; outline: as §3
Aspergillus versicolor [23] = test: Antifungal activity against Aspergillus versicolor ATCC 11730 after 72 hrs by serial dilution method; type: functional; settings: ATCC 11730, 72 h; outline: as §3
Fulvia fulva [24] = test: Antifungal activity against Fulvia fulva after 72 hrs by serial dilution method; type: functional; outline: as §3
Talaromyces funiculosus [25] = test: Antifungal activity against Penicillium funiculosum ATCC 36839 treated for 72 hrs followed by sub-cultivated for 5 days by serial dilution method; type: functional
Outline: (§4)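 MFC obtained after the 72 h, 28 °C malt-broth microdilution (spore inoculum about 1.0 × 10^5 per well, compounds from 1 mg/ml DMSO). 2 µl was serially subcultured into 100 µl broth per well and incubated a further 5 days at 28 °C. MFC is the lowest concentration with no visible growth, taken as 99.5% killing of the original inoculum.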

Penicillium ochrochloron [26] = test: Antifungal activity against Penicillium ochrochloron ATCC 9112 treated for 72 hrs followed by sub-cultivated for 5 days by serial dilution method; type: functional; outline: as §4
Trichoderma viride [27] = test: Antifungal activity against Trichoderma viride IAM 5061 treated for 72 hrs followed by sub-cultivated for 5 days by serial dilution method; type: functional; outline: as §4
Aspergillus fumigatus [28] = test: Antifungal activity against Aspergillus fumigatus human isolate treated for 72 hrs followed by sub-cultivated for 5 days by serial dilution method; type: functional; outline: as §4
Aspergillus niger [29] = test: Antifungal activity against Aspergillus niger ATCC 6275 treated for 72 hrs followed by sub-cultivated for 5 days by serial dilution method; type: functional; outline: as §4
Aspergillus flavus [30] = test: Antifungal activity against Aspergillus flavus ATCC 9643 treated for 72 hrs followed by sub-cultivated for 5 days by serial dilution method; type: functional; outline: as §4
Aspergillus versicolor [31] = test: Antifungal activity against Aspergillus versicolor ATCC 11730 treated for 72 hrs followed by sub-cultivated for 5 days by serial dilution method; type: functional; outline: as §4
Fulvia fulva [32] = test: Antifungal activity against Fulvia fulva treated for 72 hrs followed by sub-cultivated for 5 days by serial dilution method; type: functional; outline: as §4

SMILES	MIC (Staphylococcus aureus [1]) [µM]	MIC (Bacillus cereus [2]) [µM]	MIC (Micrococcus flavus [3]) [µM]	MIC (Listeria monocytogenes [4]) [µM]	MIC (Pseudomonas aeruginosa [5]) [µM]	MIC (Enterobacter cloacae [6]) [µM]	MIC (Salmonella typhimurium [7]) [µM]	MIC (Escherichia coli [8]) [µM]	MBC (Staphylococcus aureus [9]) [µM]	MBC (Bacillus cereus [10]) [µM]	MBC (Micrococcus flavus [11]) [µM]	MBC (Listeria monocytogenes [12]) [µM]	MBC (Pseudomonas aeruginosa [13]) [µM]	MBC (Enterobacter cloacae [14]) [µM]	MBC (Salmonella typhimurium [15]) [µM]	MBC (Escherichia coli [16]) [µM]	MIC (Talaromyces funiculosus [17]) [µM]	MIC (Penicillium ochrochloron [18]) [µM]	MIC (Trichoderma viride [19]) [µM]	MIC (Aspergillus fumigatus [20]) [µM]	further results
CCCCn1c(Cc2cc(OC)c(OC)cc2S(=O)(=O)N(C)C)n[nH]c1=O	250 (≈ 99.6 µg/mL)	250 (≈ 99.6 µg/mL)	630 (≈ 251 µg/mL)	380 (≈ 151 µg/mL)	380 (≈ 151 µg/mL)	500 (≈ 199 µg/mL)	500 (≈ 199 µg/mL)	130 (≈ 51.8 µg/mL)	500 (≈ 199 µg/mL)	760 (≈ 303 µg/mL)	630 (≈ 251 µg/mL)	380 (≈ 151 µg/mL)	380 (≈ 151 µg/mL)	760 (≈ 303 µg/mL)	760 (≈ 303 µg/mL)	250 (≈ 99.6 µg/mL)	130 (≈ 51.8 µg/mL)	130 (≈ 51.8 µg/mL)	30 (≈ 12 µg/mL)	250 (≈ 99.6 µg/mL)	MIC (Aspergillus niger [21]): 130 µM (≈ 51.8 µg/mL); MIC (Aspergillus flavus [22]): 130 µM (≈ 51.8 µg/mL); MIC (Aspergillus versicolor [23]): 130 µM (≈ 51.8 µg/mL); MIC (Fulvia fulva [24]): 250 µM (≈ 99.6 µg/mL); MFC (Talaromyces funiculosus [25]): 250 µM (≈ 99.6 µg/mL); MFC (Penicillium ochrochloron [26]): 380 µM (≈ 151 µg/mL); MFC (Trichoderma viride [27]): 60 µM (≈ 23.9 µg/mL); MFC (Aspergillus fumigatus [28]): 250 µM (≈ 99.6 µg/mL); MFC (Aspergillus niger [29]): 380 µM (≈ 151 µg/mL); MFC (Aspergillus flavus [30]): 380 µM (≈ 151 µg/mL); MFC (Aspergillus versicolor [31]): 380 µM (≈ 151 µg/mL); MFC (Fulvia fulva [32]): 250 µM (≈ 99.6 µg/mL)
CCCNc1nnc(Cc2cc(OC)c(OC)cc2S(=O)(=O)N(C)C)o1	260 (≈ 100 µg/mL)	260 (≈ 100 µg/mL)	130 (≈ 50 µg/mL)	130 (≈ 50 µg/mL)	260 (≈ 100 µg/mL)	630 (≈ 242 µg/mL)	130 (≈ 50 µg/mL)	630 (≈ 242 µg/mL)	260 (≈ 100 µg/mL)	260 (≈ 100 µg/mL)	260 (≈ 100 µg/mL)	260 (≈ 100 µg/mL)	260 (≈ 100 µg/mL)	750 (≈ 288 µg/mL)	260 (≈ 100 µg/mL)	630 (≈ 242 µg/mL)	260 (≈ 100 µg/mL)	130 (≈ 50 µg/mL)	70 (≈ 26.9 µg/mL)	130 (≈ 50 µg/mL)	MIC (Aspergillus niger [21]): 130 µM (≈ 50 µg/mL); MIC (Aspergillus flavus [22]): 130 µM (≈ 50 µg/mL); MIC (Aspergillus versicolor [23]): 260 µM (≈ 100 µg/mL); MIC (Fulvia fulva [24]): 130 µM (≈ 50 µg/mL); MFC (Talaromyces funiculosus [25]): 780 µM (≈ 300 µg/mL); MFC (Penicillium ochrochloron [26]): 260 µM (≈ 100 µg/mL); MFC (Trichoderma viride [27]): 130 µM (≈ 50 µg/mL); MFC (Aspergillus fumigatus [28]): 260 µM (≈ 100 µg/mL); MFC (Aspergillus niger [29]): 390 µM (≈ 150 µg/mL); MFC (Aspergillus flavus [30]): 390 µM (≈ 150 µg/mL); MFC (Aspergillus versicolor [31]): 390 µM (≈ 150 µg/mL); MFC (Fulvia fulva [32]): 260 µM (≈ 100 µg/mL)
COc1cc(Cc2nnc(NC(C)(C)C)o2)c(S(=O)(=O)N(C)C)cc1OC	250 (≈ 99.6 µg/mL)	390 (≈ 155 µg/mL)	250 (≈ 99.6 µg/mL)	250 (≈ 99.6 µg/mL)	390 (≈ 155 µg/mL)	630 (≈ 251 µg/mL)	130 (≈ 51.8 µg/mL)	390 (≈ 155 µg/mL)	500 (≈ 199 µg/mL)	390 (≈ 155 µg/mL)	500 (≈ 199 µg/mL)	390 (≈ 155 µg/mL)	390 (≈ 155 µg/mL)	630 (≈ 251 µg/mL)	250 (≈ 99.6 µg/mL)	390 (≈ 155 µg/mL)	130 (≈ 51.8 µg/mL)	130 (≈ 51.8 µg/mL)	60 (≈ 23.9 µg/mL)	130 (≈ 51.8 µg/mL)	MIC (Aspergillus niger [21]): 250 µM (≈ 99.6 µg/mL); MIC (Aspergillus flavus [22]): 130 µM (≈ 51.8 µg/mL); MIC (Aspergillus versicolor [23]): 130 µM (≈ 51.8 µg/mL); MIC (Fulvia fulva [24]): 250 µM (≈ 99.6 µg/mL); MFC (Talaromyces funiculosus [25]): 250 µM (≈ 99.6 µg/mL); MFC (Penicillium ochrochloron [26]): 380 µM (≈ 151 µg/mL); MFC (Trichoderma viride [27]): 130 µM (≈ 51.8 µg/mL); MFC (Aspergillus fumigatus [28]): 250 µM (≈ 99.6 µg/mL); MFC (Aspergillus niger [29]): 380 µM (≈ 151 µg/mL); MFC (Aspergillus flavus [30]): 250 µM (≈ 99.6 µg/mL); MFC (Aspergillus versicolor [31]): 380 µM (≈ 151 µg/mL); MFC (Fulvia fulva [32]): 250 µM (≈ 99.6 µg/mL)
